# Test system: Escherichia coli
# Test: Antibacterial activity against Escherichia coli DH10B transfected with pBC SK (-) KPC-3 by broth microdilution method
# Type: functional
# Conditions: not given
row,SMILES,MIC [mg/L]
1,O.O=C(NC1CCNCC1)[C@@H]1CC[C@@H]2CN1C(=O)N2OS(=O)(=O)O [RELEBACTAM],> 16
2,NC(=O)[C@@H]1CC[C@@H]2CN1C(=O)N2OS(=O)(=O)[O-].[Na+] [AVIBACTAM SODIUM],> 16

# Test system: Bacteria
# Test: Inhibition of bacteria KPC-2 assessed as half life using nitrocefin as substrate
# Conditions: not given
row,SMILES,T1/2 [h]
1,O.O=C(NC1CCNCC1)[C@@H]1CC[C@@H]2CN1C(=O)N2OS(=O)(=O)O [RELEBACTAM],0.767
2,NC(=O)[C@@H]1CC[C@@H]2CN1C(=O)N2OS(=O)(=O)[O-].[Na+] [AVIBACTAM SODIUM],1.37

# Test system: Escherichia coli
# Test: Antibacterial activity against Escherichia coli DH10B transfected with pBR322-catI-KPC-2 by broth microdilution method
# Type: functional
# Conditions: not given
row,SMILES,MIC [mg/L]
1,O.O=C(NC1CCNCC1)[C@@H]1CC[C@@H]2CN1C(=O)N2OS(=O)(=O)O [RELEBACTAM],> 16
2,NC(=O)[C@@H]1CC[C@@H]2CN1C(=O)N2OS(=O)(=O)[O-].[Na+] [AVIBACTAM SODIUM],> 16

# Test system: Escherichia coli
# Test: Synergistic antibacterial activity against Escherichia coli DH10B assessed as cefepime MIC at 4 ug/ml by broth microdilution method
# Type: functional
# Conditions: dose 4 µg/ml
row,SMILES,MIC [mg/L]
1,O.O=C(NC1CCNCC1)[C@@H]1CC[C@@H]2CN1C(=O)N2OS(=O)(=O)O [RELEBACTAM],≤ 0.12
2,NC(=O)[C@@H]1CC[C@@H]2CN1C(=O)N2OS(=O)(=O)[O-].[Na+] [AVIBACTAM SODIUM],≤ 0.12

# Test system: Klebsiella pneumoniae
# Test: Synergistic antibacterial activity against Klebsiella pneumoniae 972/1910 producing KPC-3 assessed as cefepime MIC at 4 ug/ml by broth microdilution method
# Type: functional
# Conditions: dose 4 µg/ml
row,SMILES,MIC [mg/L]
1,O.O=C(NC1CCNCC1)[C@@H]1CC[C@@H]2CN1C(=O)N2OS(=O)(=O)O [RELEBACTAM],0.25
2,NC(=O)[C@@H]1CC[C@@H]2CN1C(=O)N2OS(=O)(=O)[O-].[Na+] [AVIBACTAM SODIUM],≤ 0.12

# Test system: Pseudomonas aeruginosa
# Test: Synergistic antibacterial activity against Pseudomonas aeruginosa 776 assessed as cefepime MIC at 4 ug/ml by broth microdilution method
# Type: functional
# Conditions: dose 4 µg/ml
row,SMILES,MIC [mg/L]
1,O.O=C(NC1CCNCC1)[C@@H]1CC[C@@H]2CN1C(=O)N2OS(=O)(=O)O [RELEBACTAM],16

# Test system: Pseudomonas aeruginosa
# Test: Synergistic antibacterial activity against Pseudomonas aeruginosa 839 assessed as cefepime MIC at 4 ug/ml by broth microdilution method
# Type: functional
# Conditions: dose 4 µg/ml
row,SMILES,MIC [mg/L]
1,O.O=C(NC1CCNCC1)[C@@H]1CC[C@@H]2CN1C(=O)N2OS(=O)(=O)O [RELEBACTAM],4
2,NC(=O)[C@@H]1CC[C@@H]2CN1C(=O)N2OS(=O)(=O)[O-].[Na+] [AVIBACTAM SODIUM],4

# Test system: Acinetobacter baumannii
# Test: Synergistic antibacterial activity against Acinetobacter baumannii PR323 producing OXA-24/40 assessed as cefepime MIC at 4 ug/ml by broth microdilution method
# Type: functional
# Conditions: dose 4 µg/ml
row,SMILES,MIC [mg/L]
1,O.O=C(NC1CCNCC1)[C@@H]1CC[C@@H]2CN1C(=O)N2OS(=O)(=O)O [RELEBACTAM],> 16
2,NC(=O)[C@@H]1CC[C@@H]2CN1C(=O)N2OS(=O)(=O)[O-].[Na+] [AVIBACTAM SODIUM],> 16

# Test system: Acinetobacter baumannii
# Test: Synergistic antibacterial activity against Acinetobacter baumannii PR408 producing OXA-24/40 assessed as cefepime MIC at 4 ug/ml by broth microdilution method
# Type: functional
# Conditions: dose 4 µg/ml
row,SMILES,MIC [mg/L]
1,O.O=C(NC1CCNCC1)[C@@H]1CC[C@@H]2CN1C(=O)N2OS(=O)(=O)O [RELEBACTAM],16
2,NC(=O)[C@@H]1CC[C@@H]2CN1C(=O)N2OS(=O)(=O)[O-].[Na+] [AVIBACTAM SODIUM],> 16

# Test system: Acinetobacter baumannii
# Test: Synergistic antibacterial activity against Acinetobacter baumannii PR448 producing OXA-23 assessed as cefepime MIC at 4 ug/ml by broth microdilution method
# Type: functional
# Conditions: dose 4 µg/ml
row,SMILES,MIC [mg/L]
1,O.O=C(NC1CCNCC1)[C@@H]1CC[C@@H]2CN1C(=O)N2OS(=O)(=O)O [RELEBACTAM],16
2,NC(=O)[C@@H]1CC[C@@H]2CN1C(=O)N2OS(=O)(=O)[O-].[Na+] [AVIBACTAM SODIUM],16

# Test system: Klebsiella pneumoniae
# Test: Synergistic antibacterial activity against Klebsiella pneumoniae 1084/1957 producing KPC-3 assessed as meropenem MIC at 4 ug/ml by broth microdilution method
# Type: functional
# Conditions: dose 4 µg/ml
# Method in brief: (§1)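 Broth microdilution per CLSI guidelines, using custom frozen panels. […] Each partner drug was also tested alone. MICs were run in triplicate and the modal value is reported.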
row,SMILES,MIC [mg/L]
1,O.O=C(NC1CCNCC1)[C@@H]1CC[C@@H]2CN1C(=O)N2OS(=O)(=O)O [RELEBACTAM],≤ 0.12
2,NC(=O)[C@@H]1CC[C@@H]2CN1C(=O)N2OS(=O)(=O)[O-].[Na+] [AVIBACTAM SODIUM],≤ 0.12

# Test system: Klebsiella pneumoniae
# Test: Synergistic antibacterial activity against Klebsiella pneumoniae 1398/2291 producing KPC-3 assessed as meropenem MIC at 4 ug/ml by broth microdilution method
# Type: functional
# Conditions: dose 4 µg/ml
# Method in brief: as §1
row,SMILES,MIC [mg/L]
1,O.O=C(NC1CCNCC1)[C@@H]1CC[C@@H]2CN1C(=O)N2OS(=O)(=O)O [RELEBACTAM],≤ 0.12
2,NC(=O)[C@@H]1CC[C@@H]2CN1C(=O)N2OS(=O)(=O)[O-].[Na+] [AVIBACTAM SODIUM],≤ 0.12

# Test system: Klebsiella pneumoniae
# Test: Synergistic antibacterial activity against Klebsiella pneumoniae 761/1723 producing KPC-3 assessed as meropenem MIC at 4 ug/ml by broth microdilution method
# Type: functional
# Conditions: dose 4 µg/ml
row,SMILES,MIC [mg/L]
1,O.O=C(NC1CCNCC1)[C@@H]1CC[C@@H]2CN1C(=O)N2OS(=O)(=O)O [RELEBACTAM],≤ 0.12
2,NC(=O)[C@@H]1CC[C@@H]2CN1C(=O)N2OS(=O)(=O)[O-].[Na+] [AVIBACTAM SODIUM],≤ 0.12

# Test system: Klebsiella pneumoniae
# Test: Synergistic antibacterial activity against Klebsiella pneumoniae 1354/2241 producing KPC-3 assessed as meropenem MIC at 4 ug/ml by broth microdilution method
# Type: functional
# Conditions: dose 4 µg/ml
# Method in brief: as §1
row,SMILES,MIC [mg/L]
1,O.O=C(NC1CCNCC1)[C@@H]1CC[C@@H]2CN1C(=O)N2OS(=O)(=O)O [RELEBACTAM],≤ 0.12
2,NC(=O)[C@@H]1CC[C@@H]2CN1C(=O)N2OS(=O)(=O)[O-].[Na+] [AVIBACTAM SODIUM],≤ 0.12

# Test system: Klebsiella pneumoniae
# Test: Synergistic antibacterial activity against Klebsiella pneumoniae CAV 1636 producing OXA-181 assessed as meropenem MIC at 4 ug/ml by broth microdilution method
# Type: functional
# Conditions: dose 4 µg/ml
row,SMILES,MIC [mg/L]
1,O.O=C(NC1CCNCC1)[C@@H]1CC[C@@H]2CN1C(=O)N2OS(=O)(=O)O [RELEBACTAM],16
2,NC(=O)[C@@H]1CC[C@@H]2CN1C(=O)N2OS(=O)(=O)[O-].[Na+] [AVIBACTAM SODIUM],1

# Test system: Klebsiella pneumoniae
# Test: Synergistic antibacterial activity against Klebsiella pneumoniae NY BS producing OXA-232 assessed as meropenem MIC at 4 ug/ml by broth microdilution method
# Type: functional
# Conditions: dose 4 µg/ml
row,SMILES,MIC [mg/L]
1,O.O=C(NC1CCNCC1)[C@@H]1CC[C@@H]2CN1C(=O)N2OS(=O)(=O)O [RELEBACTAM],> 16
2,NC(=O)[C@@H]1CC[C@@H]2CN1C(=O)N2OS(=O)(=O)[O-].[Na+] [AVIBACTAM SODIUM],0.5

# Test system: Pseudomonas aeruginosa
# Test: Synergistic antibacterial activity against Pseudomonas aeruginosa CL232 assessed as meropenem MIC at 4 ug/ml by broth microdilution method
# Type: functional
# Conditions: dose 4 µg/ml
row,SMILES,MIC [mg/L]
1,O.O=C(NC1CCNCC1)[C@@H]1CC[C@@H]2CN1C(=O)N2OS(=O)(=O)O [RELEBACTAM],> 16
2,NC(=O)[C@@H]1CC[C@@H]2CN1C(=O)N2OS(=O)(=O)[O-].[Na+] [AVIBACTAM SODIUM],> 16

# Test system: Pseudomonas aeruginosa
# Test: Synergistic antibacterial activity against Pseudomonas aeruginosa 715 assessed as meropenem MIC at 4 ug/ml by broth microdilution method
# Type: functional
# Conditions: dose 4 µg/ml
row,SMILES,MIC [mg/L]
1,O.O=C(NC1CCNCC1)[C@@H]1CC[C@@H]2CN1C(=O)N2OS(=O)(=O)O [RELEBACTAM],16
2,NC(=O)[C@@H]1CC[C@@H]2CN1C(=O)N2OS(=O)(=O)[O-].[Na+] [AVIBACTAM SODIUM],16

# Test system: Pseudomonas aeruginosa
# Test: Synergistic antibacterial activity against Pseudomonas aeruginosa 776 assessed as meropenem MIC at 4 ug/ml by broth microdilution method
# Type: functional
# Conditions: dose 4 µg/ml
row,SMILES,MIC [mg/L]
1,O.O=C(NC1CCNCC1)[C@@H]1CC[C@@H]2CN1C(=O)N2OS(=O)(=O)O [RELEBACTAM],> 16

# Test system: Pseudomonas aeruginosa
# Test: Synergistic antibacterial activity against Pseudomonas aeruginosa 795 assessed as meropenem MIC at 4 ug/ml by broth microdilution method
# Type: functional
# Conditions: dose 4 µg/ml
row,SMILES,MIC [mg/L]
1,O.O=C(NC1CCNCC1)[C@@H]1CC[C@@H]2CN1C(=O)N2OS(=O)(=O)O [RELEBACTAM],8
2,NC(=O)[C@@H]1CC[C@@H]2CN1C(=O)N2OS(=O)(=O)[O-].[Na+] [AVIBACTAM SODIUM],16

# Test system: Acinetobacter baumannii
# Test: Synergistic antibacterial activity against Acinetobacter baumannii PR359 producing OXA-23 assessed as meropenem MIC at 4 ug/ml by broth microdilution method
# Type: functional
# Conditions: dose 4 µg/ml
row,SMILES,MIC [mg/L]
1,O.O=C(NC1CCNCC1)[C@@H]1CC[C@@H]2CN1C(=O)N2OS(=O)(=O)O [RELEBACTAM],> 16
2,NC(=O)[C@@H]1CC[C@@H]2CN1C(=O)N2OS(=O)(=O)[O-].[Na+] [AVIBACTAM SODIUM],> 16

# Test system: Acinetobacter baumannii
# Test: Synergistic antibacterial activity against Acinetobacter baumannii PR420 producing OXA-23/24/40 assessed as meropenem MIC at 4 ug/ml by broth microdilution method
# Type: functional
# Conditions: dose 4 µg/ml
row,SMILES,MIC [mg/L]
1,O.O=C(NC1CCNCC1)[C@@H]1CC[C@@H]2CN1C(=O)N2OS(=O)(=O)O [RELEBACTAM],> 16
2,NC(=O)[C@@H]1CC[C@@H]2CN1C(=O)N2OS(=O)(=O)[O-].[Na+] [AVIBACTAM SODIUM],> 16

# Test system: Acinetobacter baumannii
# Test: Synergistic antibacterial activity against Acinetobacter baumannii PR474 producing OXA-23/24/40 assessed as meropenem MIC at 4 ug/ml by broth microdilution method
# Type: functional
# Conditions: dose 4 µg/ml
row,SMILES,MIC [mg/L]
1,O.O=C(NC1CCNCC1)[C@@H]1CC[C@@H]2CN1C(=O)N2OS(=O)(=O)O [RELEBACTAM],> 16
2,NC(=O)[C@@H]1CC[C@@H]2CN1C(=O)N2OS(=O)(=O)[O-].[Na+] [AVIBACTAM SODIUM],> 16

# Test system: Acinetobacter baumannii
# Test: Synergistic antibacterial activity against ADC deleted Acinetobacter baumannii transfected with pWH1266 producing OXA-24/40 assessed as meropenem MIC at 4 ug/ml by broth microdilution method
# Type: functional
# Conditions: dose 4 µg/ml
row,SMILES,MIC [mg/L]
1,O.O=C(NC1CCNCC1)[C@@H]1CC[C@@H]2CN1C(=O)N2OS(=O)(=O)O [RELEBACTAM],> 16
2,NC(=O)[C@@H]1CC[C@@H]2CN1C(=O)N2OS(=O)(=O)[O-].[Na+] [AVIBACTAM SODIUM],> 16

# Source: ChEMBL document CHEMBL5247575 (J Med Chem, 2018)
